Legend:
[1] = folding enthalpy; higher = less favourable; fluorescence melt of hairpins on a sequencing array, two-state fit; settings: sodium 0.088 M
How it was run: (§1)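 Two-state fits, bootstrapped, provided melting temperature and folding enthalpy from Cy3 fluorescence normalised to pre-quench Cy3 and to control constructs. Library hairpins with annealed Cy3 and quencher oligos were imaged on a sequenced MiSeq flow cell in 50 mM Na-HEPES pH 8.0, 25 mM NaCl, at 2.5 °C intervals up to 60 °C. Four replicates were combined with inverse-variance weighting. A 9.35 °C upward shift was applied to fitted temperatures to match UV melts.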

[2] = melting temperature; fluorescence melt of hairpins on a sequencing array, two-state fit, raised by 9.35 °C to match UV melts; settings: sodium 0.088 M
How it was run: as §1

| Sequence | folding enthalpy [1] | Tm [2] |
| --- | --- | --- |
| GATCGTTGTAACGATC ((((((....)))))) | -48.8 kcal/mol | 58.4 °C |
| GATCGTTTAAACGATC ((((((....)))))) | -48.9 kcal/mol | 56.1 °C |
| GATCGTTTAACGATC ((((((...)))))) | -36.6 kcal/mol | 55.7 °C |
| GATCGTTTCACGATC ((((((...)))))) | -33.5 kcal/mol | 58.6 °C |
| GATCGTTTCCACGATC ((((((....)))))) | -40.5 kcal/mol | 54 °C |
| GATCGTTTTACGATC ((((((...)))))) | -40.8 kcal/mol | 60.1 °C |
| GATCTAAACATAGATC ((((((....)))))) | -26.9 kcal/mol | 37 °C |
| GATCTAAACGTAGATC ((((((....)))))) | -28.7 kcal/mol | 35.8 °C |
| GATCTAACCTAGATC ((((((...)))))) | -29 kcal/mol | 38.1 °C |
| GATCTAACGCTAGATC ((((((....)))))) | -20.7 kcal/mol | 38.1 °C |
| GATCTAAGAATAGATC ((((((....)))))) | -20.4 kcal/mol | 34 °C |
| GATCTAAGTCTAGATC ((((((....)))))) | -25.4 kcal/mol | 37.7 °C |
| GATCTAAGTTTAGATC ((((((....)))))) | -30 kcal/mol | 41.9 °C |
| GATCTAATTCTAGATC ((((((....)))))) | -29.9 kcal/mol | 37 °C |
| GATCTACAACTAGATC ((((((....)))))) | -25.6 kcal/mol | 34.1 °C |
| GATCTACACTTAGATC ((((((....)))))) | -44.7 kcal/mol | 43.4 °C |
| GATCTACATGTAGATC ((((((....)))))) | -45.9 kcal/mol | 52.5 °C |
| GATCTACATTTAGATC ((((((....)))))) | -35.3 kcal/mol | 39 °C |

| Sequence | folding enthalpy [1] | Tm [2] |
| --- | --- | --- |
| GATCTACCATAGATC ((((((...)))))) | -30.5 kcal/mol | 37.5 °C |
| GATCTACGACTAGATC ((((((....)))))) | -32.1 kcal/mol | 35 °C |
| GATCTACGAGTAGATC ((((((....)))))) | -37.8 kcal/mol | 52.3 °C |
| GATCTACGCATAGATC ((((((....)))))) | -28.5 kcal/mol | 42.7 °C |
| GATCTACGGCTAGATC ((((((....)))))) | -28.7 kcal/mol | 37.1 °C |
| GATCTACGGTAGATC ((((((...)))))) | -37.3 kcal/mol | 41.4 °C |
| GATCTACGTCTAGATC ((((((....)))))) | -20.7 kcal/mol | 40.7 °C |
| GATCTACGTTTAGATC ((((((....)))))) | -32.4 kcal/mol | 39.1 °C |
| GATCTACTATTAGATC ((((((....)))))) | -33.1 kcal/mol | 38.6 °C |
| GATCTACTCTAGATC ((((((...)))))) | -31 kcal/mol | 40.6 °C |
| GATCTAGAAGTAGATC ((((((....)))))) | -27.6 kcal/mol | 39.9 °C |
| GATCTAGAGATAGATC ((((((....)))))) | -26.2 kcal/mol | 39.1 °C |
| GATCTAGAGCTAGATC ((((((....)))))) | -29.4 kcal/mol | 39.4 °C |
| GATCTAGATATAGATC ((((((....)))))) | -34.4 kcal/mol | 46.8 °C |
| GATCTAGCCGTAGATC ((((((....)))))) | -31.2 kcal/mol | 44.5 °C |
| GATCTAGCCTTAGATC ((((((....)))))) | -38.6 kcal/mol | 44.4 °C |
| GATCTAGGATTAGATC ((((((....)))))) | -29.1 kcal/mol | 44.8 °C |
| GATCTAGGCGTAGATC ((((((....)))))) | -32.4 kcal/mol | 45.4 °C |
